Assays:
[1] = Cytotoxicity against human TZM-bl cells assessed as cell viability at 50 ug after 48 hrs by MTT assay; type: cell-based; details: read-out: Activity
Outline: (§1)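 TZM-bl cells, 3 × 10³ per well, incubated 48 h at 37 °C in 5% CO₂ with or without compound. MTT (5 mg/mL reagent) added for 3 h, then solubilised in 20% SDS/50% DMF in PBS. OD read at 570 nm with 690 nm reference. Viability = [(OD treated − OD virus control)/(OD uninfected − OD virus control)] × 100.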

[2] = Partition coefficient, log P of the compound; type: physicochemical; details: octanol/water
[3] = Cytotoxicity against human CEM cells expressing green fluorescent protein assessed as cell viability at 100 ug after 48 hrs by MTT assay; type: cell-based, CCRF-CEM; details: read-out: Activity
[4] = Cytotoxicity against human CEM cells expressing green fluorescent protein assessed as cell viability at 50 ug after 48 hrs by MTT assay; type: cell-based, CCRF-CEM; details: read-out: Activity
[5] = Cytotoxicity against human TZM-bl cells assessed as cell viability at 20 ug after 48 hrs by MTT assay; type: cell-based; details: read-out: Activity; outline: as §1
[6] = test system: Human immunodeficiency virus 1; assay: Antiviral activity against 0.025 MOI Human immunodeficiency virus 1 infected in human TZM-bl cells at 2 ug/ml after 48 hrs by beta-galactosidase assay; type: functional; details: Human immunodeficiency virus 1, TZM-bl
Outline: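 TZM-bl cells, 2.0 × 10⁵ per well, cultured overnight at 37 °C in 5% CO₂. Virus with treatments added for 4 h. Cells then washed twice in serum-free DMEM and refed with DMEM + 10% FCS. Compounds re-added and cells incubated 48 h. Cells fixed in 1% glutaraldehyde for 10 min and stained 24 h at 37 °C. Blue foci counted microscopically; % inhibition = 100 − (foci treated/foci untreated infected × 100). AZT positive control.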

[7] = test system: Human immunodeficiency virus 1; assay: Antiviral activity against 0.05 MOI Human immunodeficiency virus 1 NL4.3 infected in human CEM cells expressing green fluorescent protein at 20 ug/ml after 8 days by fluorometric analysis; type: functional; details: Human immunodeficiency virus 1, NL4.3, CCRF-CEM, 192 h
Outline: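 CEM-GFP cells seeded at 2.0 × 10⁵ cells/mL with compounds in duplicate. AZT ([…]) was the positive control; 50% ethanol and distilled water were vehicle controls. Cells incubated at 37 °C in 5% CO₂. On day 5, 0.4 mL of suspension was replaced with 1 mL fresh medium and compounds were re-added, then incubation continued. % inhibition = 100 − (GFP fluorescence treated/untreated infected × 100).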

[8] = Cytotoxicity against human CEM cells expressing green fluorescent protein assessed as cell viability at 20 ug after 48 hrs by MTT assay; type: cell-based, CCRF-CEM; details: read-out: Activity
[9] = Cytotoxicity against human TZM-bl cells assessed as cell viability at 100 ug after 48 hrs by MTT assay; type: cell-based; details: read-out: Activity; outline: as §1
[10] = Cytotoxicity against human CEM cells expressing green fluorescent protein assessed as cell viability at 10 ug after 48 hrs by MTT assay; type: cell-based, CCRF-CEM; details: read-out: Activity
[11] = Cytotoxicity against human TZM-bl cells assessed as cell viability at 10 ug after 48 hrs by MTT assay; type: cell-based; details: read-out: Activity; outline: as §1

| Structure (SMILES) | viability at 48 h, 50 ug [1] [%] | logP [2] | viability at 48 h, 100 ug [3] [%] | viability at 48 h, 50 ug [4] [%] | viability at 48 h, 20 ug [5] [%] | inhibition at 2 µg/mL [6] [%] | inhibition at 20 µg/mL [7] [%] | viability at 48 h, 20 ug [8] [%] | viability at 48 h, 100 ug [9] [%] | viability at 48 h, 10 ug [10] [%] | viability at 48 h, 10 ug [11] [%] |
| --- | --- | --- | --- | --- | --- | --- | --- | --- | --- | --- | --- |
| O=C1Nc2ccccc2[C@]12C[C@H]2CO | 92 | 2.19 | 90 | 92 | 98 | 4 | 6 | 95 | 89 | 96 | 99 |
| O=C1Nc2ccc(OC(F)(F)F)cc2[C@]12C[C@H]2CO | 62 | 1.89 | 3 | 33 | 93 | 10 | 7 | 72 | 60 | 91 | 90 |
| Cc1ccc2c(c1)[C@]1(C[C@H]1CO)C(=O)N2 | 95 | 1.21 | 100 | 100 | 100 | 6 | 3 | 101 | 93 | 105 | 102 |
| Cc1ccc2c(c1)[C@]1(C[C@H]1CCl)C(=O)N2 | 88 | 2.44 | 81 | 85 | 91 | 8 | 5 | 89 | 87 | 92 | 93 |
| O=C1Nc2ccc(OC(F)(F)F)cc2[C@]12C[C@H]2CCl | 66 | 3.48 | 2 | 37 | 95 | 9 | 3 | 74 | 60 | 94 | 91 |
| O=C1Nc2ccccc2[C@]12C[C@H]2CCl | 87 | 1.95 | 88 | 83 | 92 | 7 | 2 | 87 | 86 | 91 | 93 |
| O=C1Nc2ccc([N+](=O)[O-])cc2[C@]12C[C@H]2CO | 104 | 0.54 | 116 | 122 | 107 | 5 | 3 | 127 | 109 | 119 | 100 |
| O=C1Nc2ccc([N+](=O)[O-])cc2[C@]12C[C@H]2CCl | 101 | 1.84 | 76 | 103 | 102 | 6 | 4 | 118 | 92 | 101 | 102 |
